The list is not random: actives were taken first. Their share in the collection is about 0.3%.
Ab BasE inh: blocks the Acinetobacter baumannii siderophore enzyme BasE. purified BasE, fluorescence polarization binding displacement. inhibition, % (test concentration not listed). 84,000 tested, 0.1% active; in the data active = inhibition above about 25%, passing the limit was not always enough;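 also: 0% = negative plate control signal and 100% = positive plate control signal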
KSHV LANA nucl: LANA-nucleosome interaction inhibition. FITC-LANA1-23 / chicken nucleosome fluorescence polarization; stronger effect = lower value. z-score (no concentration beside the values). 51,000 tested, 0.3% active. AID 720717;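 active = both repeat wells score below -2 in polarization z-score versus plate sample wells, excluding overly bright wells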
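test system = FITC-LANA peptide and chicken nucleosomes | amount = 240 nM purified chicken nucleosomes (480 nM peptide binding sites), final | reagent = 50 nM FITC-LANA1-23 probe | medium = TEN-BT buffer, pH 7.5 | doses = single compound addition by pin transfer, 100 nL per well | timing = 10–45 min, room temperature | detection = fluorescence polarization | repeats = duplicate plates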
Active calls of the source: *; ! = a repeat was not active.

How did C1=C(c2cccnc2)Nc2ncnn2C1c1cccs1 (stereo unspecified) do in these assays?
Ab BasE inh: 21.2; KSHV LANA nucl: -8.79*

What do the screens show for `O=C(c1cccs1)C1CN(Cc2ccccc2)CCC1(O)c1cccs1` (stereo unspecified)?
Ab BasE inh: 0.2

How did Cc1ccccc1N1C(=O)NC(=O)C(CCc2ccncc2)(Cc2ccc3c(c2)OCO3)C1=O (stereo unspecified) do in these assays?
Ab BasE inh: 0.3; KSHV LANA nucl: -0.885

How did CC(CN)c1ccccc1 (stereo unspecified) do in these assays?
Ab BasE inh: 0.4

How did CN1C(=O)/C(=C/c2ccc(I)o2)C(=O)NC1=S do in these assays?
Ab BasE inh: 40.8*; KSHV LANA nucl: 0.567

What do the screens show for `CC[n+]1c(-c2ccccc2)c2cc(N)ccc2c2ccc(N)cc21`?
Ab BasE inh: 3.8; KSHV LANA nucl: -6.03*

Results for N#Cc1c(N)[n+]([O-])c2ccccc2[n+]1[O-] ?
Ab BasE inh: 1.4; KSHV LANA nucl: -8.29*

How did C=CC(=O)N1CC2CC(C1)c1cccc(=O)n1C2 (stereo unspecified) do in these assays?
Ab BasE inh: 2.3; KSHV LANA nucl: -0.443

Results for O=C(CNC1CCCCC1)c1ccc(O)c(O)c1 ?
Ab BasE inh: 1.5; KSHV LANA nucl: -0.26

What do the screens show for `Cc1cc(C(=O)O)c(C)n1C(C)C`?
Ab BasE inh: 4.3; KSHV LANA nucl: 0.42

How did CCOc1ccc(N(C(C)=O)C2=NCCCS2)cc1 do in these assays?
Ab BasE inh: -3.9; KSHV LANA nucl: 2.41

Results for CCOc1cc(C=C2C(=O)N(C)C(=S)N(C)C2=O)ccc1OC(C)C(=O)O (stereo unspecified) ?
Ab BasE inh: 2.5; KSHV LANA nucl: 0.223

What do the screens show for `CC(C(=O)Nc1ccc2c(c1)OCCO2)N1CC=C(c2ccccc2)CC1` (stereo unspecified)?
Ab BasE inh: -0.4

How did CC[C@@]1(O)C(=O)OCc2c1cc1n(c2=O)Cc2cc3c(O)cccc3nc2-1 do in these assays?
Ab BasE inh: 9.0; KSHV LANA nucl: -3.07*!

Results for C=CCN1C(=O)/C(=C/c2ccco2)C(=O)NC1=S ?
Ab BasE inh: 8.9; KSHV LANA nucl: 0.374

How did O=C1NC(=O)C(=Cc2cn(Cc3ccccc3)c3ccccc23)C(=O)N1 do in these assays?
Ab BasE inh: 3.4

Results for CC[C@@]1(O)C(=O)OCc2c1cc1n(c2=O)Cc2cc3ccccc3nc2-1 ?
Ab BasE inh: -3.3; KSHV LANA nucl: 0.0175

What do the screens show for `COC1=C[C@H]2C3=C([C@H]2C1=O)[C@@H](NC(C)=O)CCc1cc(OC)c(OC)c(OC)c13`?
Ab BasE inh: -2.3; KSHV LANA nucl: 0.257

How did C[C@@]12C[C@H](O)CCN1CCc1ccccc12 do in these assays?
Ab BasE inh: 5.7; KSHV LANA nucl: -2.38*

How did CCOc1cc(C=C2C(=O)NC(=O)NC2=O)cc(Cl)c1O do in these assays?
Ab BasE inh: 0.8; KSHV LANA nucl: -2.4*

What do the screens show for `OC1/C(=C/c2ccccc2)N2CCC1CC2` (stereo unspecified)?
Ab BasE inh: 0.1; KSHV LANA nucl: 0.202

Results for CCn1cc(C=C2C(=O)NC(=O)NC2=O)c2ccccc21 ?
Ab BasE inh: 1.9; KSHV LANA nucl: -3.24*

What do the screens show for `CC12NC(=O)CN1CCc1ccccc12` (stereo unspecified)?
Ab BasE inh: 4.8; KSHV LANA nucl: -0.107

How did N#CCc1ccsc1 do in these assays?
Ab BasE inh: -0.5

Assay outcomes deposited in PubChem BioAssay by ICCB-Longwood Screening Facility, Harvard Medical School.
